Values belong to the molecule of their own block, whether it stands above or below them. Activity calls are given as the source filed them. The rule behind the calls is not given here.
How the values were obtained:
Rattus norvegicus [1] = assay: Ratio of ovulated rats to total number of rats determined in a anti-ovulatory assay by administering 2.5 microg of compound; 2/8; assay type: functional, organism-based
Rattus norvegicus [2] = assay: Ratio of ovulated rats to total number of rats determined in a anti-ovulatory assay by administering 10 microg of compound; 0/8; assay type: functional, organism-based
Rattus norvegicus [3] = assay: Ratio of ovulated rats to total number of rats determined in a anti-ovulatory assay by administering 2.5 microg of compound; 0/8; assay type: functional, organism-based
Rattus norvegicus [4] = assay: Ratio of ovulated rats to total number of rats determined in a anti-ovulatory assay by administering 1 microg of compound; 8/8; assay type: functional, organism-based
Rattus norvegicus [5] = assay: Ratio of ovulated rats to total number of rats determined in a anti-ovulatory assay by administering 5 microg of compound; 0/8; assay type: functional, organism-based
Rattus norvegicus [6] = assay: Ratio of ovulated rats to total number of rats determined in a anti-ovulatory assay by administering 2.5 microg of compound; 8/8; assay type: functional, organism-based
Rattus norvegicus [7] = assay: Ratio of ovulated rats to total number of rats determined in a anti-ovulatory assay by administering 10 microg of compound; 1/8; assay type: functional, organism-based
Rattus norvegicus [8] = assay: Ratio of ovulated rats to total number of rats determined in a anti-ovulatory assay by administering 1 microg of compound; 5/8; assay type: functional, organism-based
Rattus norvegicus [9] = assay: Ratio of ovulated rats to total number of rats determined in a anti-ovulatory assay by administering 25 microg of compound; 4/8; assay type: functional, organism-based
Rattus norvegicus [10] = assay: Ratio of ovulated rats to total number of rats determined in a anti-ovulatory assay by administering 10 microg of compound; 8/8; assay type: functional, organism-based
Rattus norvegicus [11] = assay: Ratio of ovulated rats to total number of rats determined in a anti-ovulatory assay by administering 5 microg of compound; 1/8; assay type: functional, organism-based
Rattus norvegicus [12] = assay: Ratio of ovulated rats to total number of rats determined in a anti-ovulatory assay by administering 5 microg of compound; 2/8; assay type: functional, organism-based
Rattus norvegicus [13] = assay: Ratio of ovulated rats to total number of rats determined in a anti-ovulatory assay by administering 250 microg of compound; 6/8; assay type: functional, organism-based
Rattus norvegicus [14] = assay: Ratio of ovulated rats to total number of rats determined in a anti-ovulatory assay by administering 1 ug of compound; 2/8; assay type: functional, organism-based
Rattus norvegicus [15] = assay: Ratio of ovulated rats to total number of rats determined in a anti-ovulatory assay by administering 5 microg of compound; 5/8; assay type: functional, organism-based
[16] = target: T1, Gonadotropin-releasing hormone receptor (Rattus norvegicus, UniProt P30969); assay: Inhibition of binding of radiolabeled histrelin to Gonadotropin-releasing hormone receptor (GnRHr) in rat pituitary gland membranes; assay type: cell membranes, Membrane
T1 sequence (P30969 whole entry): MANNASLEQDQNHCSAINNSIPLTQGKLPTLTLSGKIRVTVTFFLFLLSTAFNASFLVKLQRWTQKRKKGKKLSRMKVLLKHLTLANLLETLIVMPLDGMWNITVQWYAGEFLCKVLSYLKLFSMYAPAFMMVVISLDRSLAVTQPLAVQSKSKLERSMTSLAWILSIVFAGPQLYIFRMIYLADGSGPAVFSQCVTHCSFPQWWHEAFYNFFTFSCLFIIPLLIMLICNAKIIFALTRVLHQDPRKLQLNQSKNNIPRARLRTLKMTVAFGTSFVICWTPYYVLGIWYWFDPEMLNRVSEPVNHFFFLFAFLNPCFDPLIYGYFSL
Outline: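 Rat anterior pituitary membranes (male and female glands equal numbers), homogenized in 0.32 M sucrose/aprotinin, 4000g pellet, diluted 15-fold in 10 mM Hepes, 0.2% BSA, pH 7.6. Filtration onto PEI-treated glass filters, scintillation counting. IC50 in nM, duplicate, n = 1.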

SMILES: CC(=O)Nc1ccc(C[C@H](NC(=O)[C@H](CO)NC(=O)[C@@H](NC(=O)c2ccncc2)NC(=O)[C@@H](Cc2ccc(Cl)cc2)NC(=O)[C@@H](Cc2ccc3ccccc3c2)NC(C)=O)C(=O)N[C@H](Cc2ccc(NC(C)=O)cc2)C(=O)N[C@@H](CC(C)C)C(=O)N[C@@H](CCCCNC(C)C)C(=O)N2CCC[C@@H]2C(=O)N[C@H](C)C(N)=O)cc1 (single isomer, unassigned)
ov. rat/total (Rattus norvegicus [1]): Partially active | ov. rat/total (Rattus norvegicus [2]): Active

SMILES: CN[C@@H](NC(=O)[C@H]1CCCN1C(=O)[C@H](CCCCNC(C)C)NC(=O)[C@H](CC(C)C)NC(=O)[C@@H](Cc1ccc(NC(C)=O)cc1)NC(=O)[C@H](Cc1ccc(NC(C)=O)cc1)NC(=O)[C@H](CO)NC(=O)[C@@H](Cc1cccnc1)NC(=O)[C@@H](Cc1ccc(Cl)cc1)NC(=O)[C@@H](Cc1ccc2ccccc2c1)NC(C)=O)C(N)=O
ov. rat/total (Rattus norvegicus [3]): Active | ov. rat/total (Rattus norvegicus [4]): inactive

SMILES: CC(=O)Nc1ccc(C[C@H](NC(=O)[C@@H](NC=O)NC(=O)[C@@H](Cc2cccnc2)NC(=O)[C@@H](Cc2ccc(Cl)cc2)NC(=O)[C@@H](Cc2ccc3ccccc3c2)NC(C)=O)C(=O)N[C@H](Cc2ccc(NC(C)=O)cc2)C(=O)N[C@@H](CC(C)C)C(=O)N[C@@H](CCCCNC(C)C)C(=O)N2CCC[C@@H]2C(=O)N[C@H](C)C(N)=O)cc1 (single isomer, unassigned)
ov. rat/total (Rattus norvegicus [5]): Active

SMILES: CC(=O)Nc1ccc(C[C@H](NC(=O)[C@H](NC(=O)[C@@H](Cc2cccnc2)NC(=O)[C@@H](Cc2ccc(Cl)cc2)NC(=O)[C@@H](Cc2ccc3ccccc3c2)NC(C)=O)N(C)C=O)C(=O)N[C@H](Cc2ccc(NC(C)=O)cc2)C(=O)N[C@@H](CC(C)C)C(=O)N[C@@H](CCCCNC(C)C)C(=O)N2CCC[C@@H]2C(=O)N[C@H](C)C(N)=O)cc1 (single isomer, unassigned)
ov. rat/total (Rattus norvegicus [6]): inactive | ov. rat/total (Rattus norvegicus [7]): Active

SMILES: CC(=O)Nc1ccc(C[C@@H](NC(=O)[C@H](NC(=O)c2ccc(O)cc2)NC(=O)[C@H](CO)NC(=O)[C@@H](Cc2cccnc2)NC(=O)[C@@H](Cc2ccc(Cl)cc2)NC(=O)[C@@H](Cc2ccc3ccccc3c2)NC(C)=O)C(=O)N[C@@H](CC(C)C)C(=O)N[C@@H](CCCCNC(C)C)C(=O)N2CCC[C@@H]2C(=O)N[C@H](C)C(N)=O)cc1
ov. rat/total (Rattus norvegicus [8]): Partially active | ov. rat/total (Rattus norvegicus [3]): Active

SMILES: CC(=O)Nc1ccc(C[C@H](NC(=O)[C@H](CO)NC(=O)[C@@H](Cc2cccnc2)NC(=O)[C@@H](Cc2ccc(Cl)cc2)NC(=O)[C@@H](Cc2ccc3ccccc3c2)NC(C)=O)C(=O)N[C@H](C(=O)N[C@@H](CC(C)C)C(=O)N[C@@H](CCCCNC(C)C)C(=O)N2CCC[C@@H]2C(=O)N[C@H](C)C(N)=O)N(C)C(=O)c2ccc(NC(C)=O)cc2)cc1 (mixture of isomers)
ov. rat/total (Rattus norvegicus [9]): Partially active | ov. rat/total (Rattus norvegicus [10]): inactive

SMILES: CC(=O)Nc1ccc(C[C@H](NC(=O)[C@H](CO)NC(=O)[C@@H](Cc2cccnc2)NC(=O)[C@@H](Cc2ccc(Cl)cc2)NC(=O)[C@@H](Cc2ccc3ccccc3c2)NC(C)=O)C(=O)N[C@H](Cc2ccc(NC(C)=O)cc2)C(=O)N[C@H](C(=O)N[C@@H](CCCCNC(C)C)C(=O)N2CCC[C@@H]2C(=O)N[C@H](C)C(N)=O)N(C)C(C)=O)cc1
ov. rat/total (Rattus norvegicus [1]): Partially active | ov. rat/total (Rattus norvegicus [11]): Active

SMILES: CC(=O)Nc1ccc(C[C@@H](NC(=O)[C@@H](NC(=O)c2ccc(NC(C)=O)cc2)NC(=O)[C@H](CO)NC(=O)[C@@H](Cc2cccnc2)NC(=O)[C@@H](Cc2ccc(Cl)cc2)NC(=O)[C@@H](Cc2ccc3ccccc3c2)NC(C)=O)C(=O)N[C@@H](CC(C)C)C(=O)N[C@@H](CCCCNC(C)C)C(=O)N2CCC[C@@H]2C(=O)N[C@H](C)C(N)=O)cc1
ov. rat/total (Rattus norvegicus [12]): Partially active

SMILES: CC(=O)Nc1ccc(C[C@H](NC(=O)[C@H](CO)NC(=O)[C@@H](Cc2cccnc2)NC(=O)[C@H](NC(=O)c2c[nH]nc2N)NC(=O)[C@@H](Cc2ccc3ccccc3c2)NC(C)=O)C(=O)N[C@H](Cc2ccc(NC(C)=O)cc2)C(=O)N[C@@H](CC(C)C)C(=O)N[C@@H](CCCCNC(C)C)C(=O)N2CCC[C@@H]2C(=O)N[C@H](C)C(N)=O)cc1
ov. rat/total (Rattus norvegicus [13]): inactive

SMILES: CC(=O)Nc1ccc(C[C@H](NC(=O)[C@H](CO)NC(=O)[C@@H](Cc2cccnc2)NC(=O)[C@@H](Cc2ccc(Cl)cc2)NC(=O)[C@@H](Cc2ccc3ccccc3c2)NC(C)=O)C(=O)N[C@H](Cc2ccc(NC(C)=O)cc2)C(=O)N[C@@H](CC(C)C)C(=O)N[C@@H](CCCCNC(C)C)C(=O)N2CCC[C@@H]2C(=O)N[C@@H](C)C(N)=O)cc1
ov. rat/total (Rattus norvegicus [3]): Active | ov. rat/total (Rattus norvegicus [4]): inactive

SMILES: CC(=O)Nc1ccc(C[C@@H](NC(=O)[C@H](NC(=O)[C@H](CO)NC(=O)[C@@H](Cc2cccnc2)NC(=O)[C@@H](Cc2ccc(Cl)cc2)NC(=O)[C@@H](Cc2ccc3ccccc3c2)NC(C)=O)N(C)C(=O)c2ccc(NC(C)=O)cc2)C(=O)N[C@@H](CC(C)C)C(=O)N[C@@H](CCCCNC(C)C)C(=O)N2CCC[C@@H]2C(=O)N[C@H](C)C(N)=O)cc1
ov. rat/total (Rattus norvegicus [8]): Partially active | ov. rat/total (Rattus norvegicus [3]): Active

SMILES: CC(=O)Nc1ccc(C[C@H](NC(=O)[C@H](CO)NC(=O)[C@@H](Cc2cccnc2)NC(=O)[C@@H](NC(=O)[C@@H](Cc2ccc3ccccc3c2)NC(C)=O)N(C)C(=O)c2ccc(Cl)cc2)C(=O)N[C@H](Cc2ccc(NC(C)=O)cc2)C(=O)N[C@@H](CC(C)C)C(=O)N[C@@H](CCCCNC(C)C)C(=O)N2CCC[C@@H]2C(=O)N[C@H](C)C(N)=O)cc1 (mixture of isomers)
ov. rat/total (Rattus norvegicus [13]): inactive

SMILES: CC(=O)Nc1ccc(C[C@H](NC(=O)[C@H](CO)NC(=O)[C@@H](Cc2cccnc2)NC(=O)[C@@H](Cc2ccc(Cl)cc2)NC(=O)[C@@H](Cc2ccc3ccccc3c2)NC(C)=O)C(=O)N[C@@H](C(=O)N[C@@H](CC(C)C)C(=O)N[C@@H](CCCCNC(C)C)C(=O)N2CCC[C@@H]2C(=O)N[C@H](C)C(N)=O)N(C)C(=O)c2ccc(NC(C)=O)cc2)cc1 (mixture of isomers)
ov. rat/total (Rattus norvegicus [1]): Partially active

SMILES: CC(=O)Nc1ccc(C[C@H](NC(=O)[C@H](CO)NC(=O)[C@@H](Cc2cccnc2)NC(=O)[C@@H](Cc2ccc(Cl)cc2)NC(=O)[C@@H](NC(C)=O)N(C)C(=O)c2ccc3ccccc3c2)C(=O)N[C@H](Cc2ccc(NC(C)=O)cc2)C(=O)N[C@@H](CC(C)C)C(=O)N[C@@H](CCCCNC(C)C)C(=O)N2CCC[C@@H]2C(=O)N[C@H](C)C(N)=O)cc1 (single isomer, unassigned)
ov. rat/total (Rattus norvegicus [3]): Active | ov. rat/total (Rattus norvegicus [14]): Partially active

SMILES: CC(=O)Nc1ccc(C[C@H](NC(=O)[C@H](CO)NC(=O)[C@@H](Cc2cccnc2)NC(=O)[C@@H](Cc2ccc(Cl)cc2)NC(=O)[C@@H](Cc2ccc3ccccc3c2)NC(C)=O)C(=O)N[C@H](Cc2ccc(NC(C)=O)cc2)C(=O)N[C@@H](NC(C)=O)C(=O)N[C@@H](CCCCNC(C)C)C(=O)N2CCC[C@@H]2C(=O)N[C@H](C)C(N)=O)cc1
ov. rat/total (Rattus norvegicus [15]): Partially active | ov. rat/total (Rattus norvegicus [2]): Active

SMILES: CC(=O)Nc1ccc(C[C@H](NC(=O)[C@@H](NC(=O)CO)NC(=O)[C@@H](Cc2cccnc2)NC(=O)[C@@H](Cc2ccc(Cl)cc2)NC(=O)[C@@H](Cc2ccc3ccccc3c2)NC(C)=O)C(=O)N[C@H](Cc2ccc(NC(C)=O)cc2)C(=O)N[C@@H](CC(C)C)C(=O)N[C@@H](CCCCNC(C)C)C(=O)N2CCC[C@@H]2C(=O)N[C@H](C)C(N)=O)cc1 (single isomer, unassigned)
ov. rat/total (Rattus norvegicus [12]): Partially active

IC50 [16]: 2500 nM
SMILES: CC(=O)Nc1ccc(C[C@H](NC(=O)[C@H](CO)NC(=O)[C@@H](Cc2cccnc2)NC(=O)[C@H](NC(=O)c2cn[nH]c2N)NC(=O)[C@@H](Cc2ccc3ccccc3c2)NC(C)=O)C(=O)N[C@H](Cc2ccc(NC(C)=O)cc2)C(=O)N[C@@H](CC(C)C)C(=O)N[C@@H](CCCCNC(C)C)C(=O)N2CCC[C@H]2C(=O)N[C@H](C)C(N)=O)cc1

IC50 [16]: 3 nM
SMILES: CC(=O)Nc1ccc(C[C@H](NC(=O)[C@H](CO)NC(=O)[C@@H](Cc2cccnc2)NC(=O)[C@@H](Cc2ccc(Cl)cc2)NC(=O)[C@@H](NC(C)=O)NC(=O)c2ccc3ccccc3c2)C(=O)N[C@H](Cc2ccc(NC(C)=O)cc2)C(=O)N[C@@H](CC(C)C)C(=O)N[C@@H](CCCCNC(C)C)C(=O)N2CCC[C@H]2C(=O)N[C@H](C)C(N)=O)cc1
